Reference: ChEMBL document CHEMBL2176995, “An oral sphingosine 1-phosphate receptor 1 (S1P(1)) antagonist prodrug with efficacy in vivo: discovery, synthesis, and evaluation” (J Med Chem, 2012)

Tests used:
Rattus norvegicus [1] = test: Toxicity in stringent Dark Agouti to Lewis rat heterotopic vascular heart allotransplantation model assessed as incidence of histopathological changes at 30 mg/kg, po bid coadministered with 0.3 mg/kg, qd everolimus by hematoxylin and eosin staining; assay type: organism-based; conditions: in vivo
Method in brief: (§1)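 DA donor hearts were grafted into Lewis recipients. Treatment started 3 days before transplantation: prodrug 30 mg/kg po b.i.d. (PEG200/water, pH 5) alone or with sotrastaurin 10 mg/kg po b.i.d. or everolimus 0.3 mg/kg po q.d. Grafts were followed to rejection or up to 50 days. Allografts were formalin-fixed, cut at 3 μm, stained with H&E and trichrome, and scored for rejection. Lymphocytes were counted weekly before dosing, and body weight was monitored.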

Rattus norvegicus [2] = test: Toxicity in stringent Dark Agouti to Lewis rat heterotopic vascular heart allotransplantation model assessed as change in body weight at 30 mg/kg, po bid coadministered with 0.3 mg/kg, qd everolimus; assay type: organism-based; conditions: in vivo; method in brief: as §1
Rattus norvegicus [3] = test: Toxicity in stringent Dark Agouti to Lewis rat heterotopic vascular heart allotransplantation model assessed as change in body weight at 30 mg/kg, po bid coadministered with 10 mg/kg, bid sotrastaurin; assay type: organism-based; conditions: in vivo; method in brief: as §1
Rattus norvegicus [4] = test: Toxicity in stringent Dark Agouti to Lewis rat heterotopic vascular heart allotransplantation model assessed as compound tolerance at 30 mg/kg, po bid coadministered with 10 mg/kg, bid sotrastaurin; assay type: organism-based; conditions: in vivo; method in brief: as §1
Rattus norvegicus [5] = test: Increase in allograft survival in stringent Dark Agouti to Lewis rat heterotopic vascular heart allotransplantation model assessed as allograft mean survival time at 30 mg/kg, po bid coadministered with 10 mg/kg, bid sotrastaurin (reference value: 6 days); assay type: functional
Method in brief: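 This was a DA-to-Lewis heart allograft model with co-treatment from 3 days before transplantation. The prodrug was given po b.i.d. in PEG200/water at pH 5, plus the PKC inhibitor po b.i.d. in D-glucose/PEG400/water/HCl. Lymphocytes were counted weekly before dosing, and blood levels of both drugs were determined. Survival was followed up to 50 days, as median days, with H&E and trichrome histology.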

[6] = Stability in pH 7.4 buffer assessed as compound hydrolysis measured after 18 hrs by UPLC; assay type: physicochemical; conditions: read-out: Drug degradation
Method in brief: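 The ester was incubated in buffer at pH 7.4 or pH 10. Remaining ester and the hydrolysed carboxylic acid were followed over time by UPLC, at time points out to 82 h.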

Rattus norvegicus [7] = test: Reduction in peripheral blood lymphocytes in Lewis rat assessed as remaining circulating lymphocytes level at 30 mg/kg, po administered as single dose measured 24 hrs post dose by automated hematology analyzer; assay type: functional
Method in brief: (§2)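 Male Lewis rats receive a single oral dose of compound or vehicle, freshly made in 30% PEG200/buffer. Blood (<200 μL) is drawn by sublingual puncture under isoflurane 5% v/v at baseline and later time points. Lymphocytes are counted on an automated hematology analyzer, and each animal's change is expressed as percent of its own pre-treatment baseline.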

Rattus norvegicus [8] = test: Reduction in peripheral blood lymphocytes in Lewis rat assessed as remaining circulating lymphocytes level at 30 mg/kg, po administered as single dose measured 14 hrs post dose by automated hematology analyzer; assay type: functional; method in brief: as §2

With `COC(=O)[C@H](CCN(C)C)N(C)C(=O)c1c(C)cc(-c2cccc(NS(=O)(=O)c3cc(C)c(Cl)cc3C)c2)cc1C` the Activity (Rattus norvegicus [1]) was “Non-toxic”, the Activity (Rattus norvegicus [2]) was “Non-toxic” and the Activity (Rattus norvegicus [3]) was “Non-toxic”. For the same molecule, the Activity (Rattus norvegicus [4]) was “Non-toxic”, the MST (Rattus norvegicus [5]) was over 50 days and the degraded at 18 h [6] was 48%. For the same molecule, the Activity (Rattus norvegicus [7]) was 22% and the Activity (Rattus norvegicus [8]) was 21%.
